Data set [1] can be described thus: Half life in Sprague-Dawley rat at 2 mg/kg, iv. The format is ADME, organism-based. Also noted: dose 2 mg/kg, route intravenous. The note with it: in vivo.
Data set [2] relates to Mus musculus. As to the kind of experiment: Toxicity in mouse at 100 mg/kg administered for 4 days. The conditions noted are these: in vivo, 96 h. The data set is classed as organism-based. Further details: dose 100 mg/kg.
The nature of data set [3]: Tmax in Sprague-Dawley rat at 2 mg/kg, iv. The data set is classed as ADME, organism-based. Further details: dose 2 mg/kg, route intravenous. The note with it: in vivo.
A further data set concerns Brain. Description: Drug uptake in Sprague-Dawley rat brain at 2 mg/kg, iv. The data set is classed as ADME, organism-based. Further details: dose 2 mg/kg, route intravenous. The conditions noted are these: in vivo. In outline:
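Male Sprague-Dawley rats dosed intravenously at 2 mg kg^-1; brain uptake calculated as brain/plasma AUClast ratio.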

Data set [4] can be described thus: Apparent permeability across human Caco-2 cell membrane. The format is ADME, cell-based. The conditions noted are these: read-out: permeability. A general note: Caco-2 monolayers are a common model of the intestinal barrier.
The nature of data set [5]: Oral bioavailability in Sprague-Dawley rat. The data set is classed as ADME, organism-based. The note with it: in vivo.
Data set [6] addresses Voltage-gated inwardly rectifying potassium channel KCNH2 (Homo sapiens, UniProt Q12809). Description: Binding affinity to human ERG at 30 uM by patch clamp technique. The gist of the method:
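hERG potassium channel examined by patch clamp at concentrations up to 30 µM, the maximal concentration reached in the protocol; response compared with vehicle alone.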

In the next data set the test system is Liver microsomes. Description: Metabolic stability in rat liver microsomes after 30 mins. The format is ADME, Microsome. The conditions noted are these: 0.5 h. The gist of the method: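 Turnover by rodent liver microsomes measured as percent turnover after 30 min.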
On the technique in general: Liver microsomes are a subcellular fraction often used to study metabolism.

The target in the next data set is T1, Adenosine receptor A2b (Homo sapiens, UniProt P29275).
T1 sequence (P29275 whole entry): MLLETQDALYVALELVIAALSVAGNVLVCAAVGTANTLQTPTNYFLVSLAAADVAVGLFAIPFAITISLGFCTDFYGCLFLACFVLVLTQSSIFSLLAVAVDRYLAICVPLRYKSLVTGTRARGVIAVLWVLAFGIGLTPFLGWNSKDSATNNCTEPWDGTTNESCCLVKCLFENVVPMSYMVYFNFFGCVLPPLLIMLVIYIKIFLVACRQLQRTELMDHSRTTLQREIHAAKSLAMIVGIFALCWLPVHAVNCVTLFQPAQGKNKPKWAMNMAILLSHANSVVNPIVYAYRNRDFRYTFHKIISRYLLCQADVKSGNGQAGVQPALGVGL
As to the kind of experiment: Displacement of radioligand from human recombinant adenosine A2B receptor at 21 degC after 60 mins by cell-based microplate scintillation counting.

Data set [7] in a line: Aqueous solubility in phosphate buffered saline. The format is physicochemical.
Data set [8] is filed under the species Homo sapiens. As to the kind of experiment: Selectivity for human recombinant adenosine A2A receptor over human recombinant adenosine A3 receptor by cell-based assay.
The species named for data set [9] is Homo sapiens. Description: Selectivity for human recombinant adenosine A2A receptor over human recombinant adenosine A2B receptor by cell-based assay.
The next data set deals with T2, Adenosine receptor A1 (Homo sapiens, UniProt P30542).
T2 sequence (P30542 whole entry): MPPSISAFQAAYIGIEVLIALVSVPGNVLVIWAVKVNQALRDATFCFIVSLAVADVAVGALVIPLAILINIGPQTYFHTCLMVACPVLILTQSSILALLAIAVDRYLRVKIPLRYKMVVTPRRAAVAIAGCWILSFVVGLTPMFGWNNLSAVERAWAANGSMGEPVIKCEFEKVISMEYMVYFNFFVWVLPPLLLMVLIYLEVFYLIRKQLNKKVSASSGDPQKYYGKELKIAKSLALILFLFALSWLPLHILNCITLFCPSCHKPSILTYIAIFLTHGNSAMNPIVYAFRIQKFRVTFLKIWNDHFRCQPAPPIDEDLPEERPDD
Description: Displacement of radioligand from human recombinant adenosine A1 receptor at 21 degC after 90 mins by cell-based microplate scintillation counting.

A further data set concerns the target T3, Adenosine receptor A3 (Homo sapiens, UniProt P0DMS8).
T3 sequence (P0DMS8 whole entry): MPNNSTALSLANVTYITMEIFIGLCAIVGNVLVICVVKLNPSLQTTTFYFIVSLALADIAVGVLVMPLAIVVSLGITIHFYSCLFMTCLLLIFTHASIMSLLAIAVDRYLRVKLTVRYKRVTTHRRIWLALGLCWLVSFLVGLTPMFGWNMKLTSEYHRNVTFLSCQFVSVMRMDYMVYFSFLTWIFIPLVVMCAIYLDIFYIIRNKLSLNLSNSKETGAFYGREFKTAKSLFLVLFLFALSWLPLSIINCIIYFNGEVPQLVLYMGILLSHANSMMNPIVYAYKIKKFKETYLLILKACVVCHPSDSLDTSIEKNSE
Description: Displacement of radioligand from human recombinant adenosine A3 receptor at 21 degC after 60 mins by cell-based microplate scintillation counting.

The next data set concerns Rattus norvegicus. As to the kind of experiment: Reversal of haloperidol-induced hypolocomotion in Sprague-Dawley rat assessed as time spent for locomotor activity at 30 mg/kg, po administered 120 mins prior and measured for 60 mins. The data set is classed as functional, organism-based. Further details: dose 30 mg/kg.
Data set [10] addresses T4, Adenosine receptor A2a (Homo sapiens, UniProt P29274). As to the kind of experiment: Displacement of radioligand from human recombinant adenosine A2A receptor at 21 degC after 90 mins by cell-based microplate scintillation counting.
Data set [11] is filed under the species Homo sapiens. As to the kind of experiment: Selectivity for human recombinant adenosine A2A receptor over human recombinant adenosine A1 receptor by cell-based assay.
Data set [12] deals with Mus musculus. As to the kind of experiment: Reversal of haloperidol-induced hypolocomotion in TO mouse assessed as time spent for locomotor activity at 30 mg/kg, po administered 15 mins prior and measured for 60 mins. Further details: dose 30 mg/kg. The format is functional, organism-based.
For data set [13], the system named is Mus musculus. Description: Increase in locomotor activity in mouse at 100 mg/kg administered for 4 days. The format is functional, organism-based. Further details: dose 100 mg/kg.
Data set [14] has as its target T4, Adenosine receptor A2a. The note with it: CHO-K1.
Data set [15] deals with T5, Adenosine receptor A1 (Homo sapiens) (UniProt P30542).
T5 sequence (whole entry): T2 sequence (P30542 whole entry)
The note with it: CHO-K1.

The target in data set [16] is T6, Adenosine receptor A2b (Homo sapiens) (UniProt P29275).
T6 sequence (whole entry): T1 sequence (P29275 whole entry)
The conditions noted are these: CHO-K1.

Data set [17] has as its target T7, Adenosine receptor A3 (Homo sapiens) (UniProt P0DMS8).
T7 sequence (whole entry): T3 sequence (P0DMS8 whole entry)
The note with it: CHO-K1.

pKi: −log10 of the molar value. In brackets after ≈: the same amount, converted by molar mass. Activity calls are given as the source filed them. Where only a bound is given, the exact number is not on record here.

T4 sequence (P29274 whole entry): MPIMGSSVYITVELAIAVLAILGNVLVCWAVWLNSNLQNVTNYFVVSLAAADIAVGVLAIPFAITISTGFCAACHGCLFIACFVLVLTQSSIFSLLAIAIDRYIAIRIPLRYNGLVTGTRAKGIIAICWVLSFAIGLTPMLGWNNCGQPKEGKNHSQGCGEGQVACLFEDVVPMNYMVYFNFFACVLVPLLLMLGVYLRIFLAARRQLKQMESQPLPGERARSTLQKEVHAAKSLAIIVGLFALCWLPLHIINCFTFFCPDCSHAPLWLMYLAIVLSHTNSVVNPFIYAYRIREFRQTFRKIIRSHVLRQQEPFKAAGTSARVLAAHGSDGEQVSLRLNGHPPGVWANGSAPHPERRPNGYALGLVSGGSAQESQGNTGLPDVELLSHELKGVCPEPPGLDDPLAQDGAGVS
Voltage-gated inwardly rectifying potassium channel KCNH2, sequence (Q12809 whole entry): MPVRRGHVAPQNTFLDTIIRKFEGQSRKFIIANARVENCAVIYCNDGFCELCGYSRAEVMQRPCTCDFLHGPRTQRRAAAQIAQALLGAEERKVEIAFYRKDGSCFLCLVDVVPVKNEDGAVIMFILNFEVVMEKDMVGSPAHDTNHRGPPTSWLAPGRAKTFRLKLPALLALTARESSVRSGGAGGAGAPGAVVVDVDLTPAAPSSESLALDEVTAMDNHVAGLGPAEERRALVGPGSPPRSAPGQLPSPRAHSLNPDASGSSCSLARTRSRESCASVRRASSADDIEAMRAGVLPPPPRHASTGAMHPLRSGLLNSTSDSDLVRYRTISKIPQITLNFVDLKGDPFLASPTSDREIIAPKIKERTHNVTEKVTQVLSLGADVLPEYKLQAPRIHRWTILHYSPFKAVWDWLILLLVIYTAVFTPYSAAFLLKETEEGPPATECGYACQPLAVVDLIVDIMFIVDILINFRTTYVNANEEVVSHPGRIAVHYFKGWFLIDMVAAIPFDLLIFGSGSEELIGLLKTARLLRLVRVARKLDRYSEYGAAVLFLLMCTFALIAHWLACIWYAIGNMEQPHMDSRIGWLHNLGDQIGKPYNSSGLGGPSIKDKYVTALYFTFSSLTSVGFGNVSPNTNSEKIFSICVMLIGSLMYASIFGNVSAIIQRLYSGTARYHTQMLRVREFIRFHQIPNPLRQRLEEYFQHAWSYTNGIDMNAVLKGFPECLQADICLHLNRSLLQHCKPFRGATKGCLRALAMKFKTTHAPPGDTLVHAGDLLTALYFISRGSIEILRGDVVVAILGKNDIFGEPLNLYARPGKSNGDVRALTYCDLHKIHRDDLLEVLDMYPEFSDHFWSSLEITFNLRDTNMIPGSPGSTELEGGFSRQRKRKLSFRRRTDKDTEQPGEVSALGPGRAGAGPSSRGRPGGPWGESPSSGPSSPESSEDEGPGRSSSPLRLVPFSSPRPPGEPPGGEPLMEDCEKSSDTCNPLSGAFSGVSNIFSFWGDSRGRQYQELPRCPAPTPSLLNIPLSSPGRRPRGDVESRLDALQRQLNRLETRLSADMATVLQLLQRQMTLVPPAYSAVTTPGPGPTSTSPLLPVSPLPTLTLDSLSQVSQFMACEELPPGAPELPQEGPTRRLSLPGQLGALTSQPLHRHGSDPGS

By half-life is commonly meant the time needed for the level to fall by half in the phase considered. High values mean slow loss, low ones fast loss. For orientation: Tmax means the time from dosing to the highest level. In general, bioavailability refers to the share of a dose that reaches the circulation, judged against a reference dose that is usually intravenous. A low value points to little systemic uptake. On to `Cc1cc(Cn2nnc3c(-c4ccco4)nc(N)nc32)ccc1N` [VIPADENANT], for which the half-life in data set [1] was 120 min. In addition, the Activity result in the data set with Mus musculus [2] was “Non-toxic”; in [6], “Not Active”. In addition, the Tmax in data set [3] worked out at 30 min. In addition, in the data set on Brain, the Drug uptake amounted to 57%. The Papp in [4] came out at 11 ×10⁻⁶ cm/s. The bioavailability in data set [5] came to 35%.

Usually pKi stands for −log10 of the Ki, conventionally taken in molar units. A word on the solubility: it is the dissolved amount per volume that the medium holds. Read a high solubility as much dissolved substance. Take `Nc1nc(-c2ccco2)c2nnn(Cc3ccc(F)cc3F)c2n1`: in the data set on Liver microsomes, the Stability entry was “Stable”. The pKi on Adenosine receptor A2b is 6.65; on Adenosine receptor A1, 6.93; on Adenosine receptor A3, 5.93; at Adenosine receptor A2a [10], 8.70. The solubility in data set [7] came to 30 µM (≈ 9.85 µg/mL). Moreover, the fold change (FC) in the data set filed under Homo sapiens [8], in the data set filed under Homo sapiens [9] and in the data set filed under Homo sapiens [11] was more than 50 throughout. The result with Rattus norvegicus and in the data set on Mus musculus [12] was inactive.

Regarding `Cc1cc(Cn2nnc3c(-c4ccco4)nc(N)nc32)ccc1N`, in the data set with Mus musculus [13], the outcome was Active. The KA on Adenosine receptor A2a [14] came to 0.58 nM; in [15] it was 95 nM; in data set [16], 31 nM; in [17] it was 1500 nM.
